Calls of active or inactive are those of the source. No cut-off for these calls is given here.
Assays:
[1] = test system: Radical scavenging activity; experiment: Antioxidant activity assessed as DPPH radical scavenging activity at 10 uM; assay type: functional
In short: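 Test sample from a 1 mM stock in absolute ethanol was mixed with DPPH radical (10^-4 M in absolute ethanol). Absorbance was read at 517 nm after 20 min. Quercetin served as reference. Values are means of n = 2.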

[2] = Inhibition of trypsin at 10 uM
In short: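 Trypsin (0.075 mg/mL) was preincubated 20 min with test sample from a 1 mM stock. The reaction was stopped with 5% trichloroacetic acid and centrifuged. Acid-soluble protein was measured by the Lowry method. Salicylic acid (10^-6 M) was the reference. Values are means of n = 2.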

[3] = target: T1, Prostaglandin G/H synthase 2 (Ovis aries) (UniProt P79208); experiment: Inhibition of ovine COX2 at 1 mM by colorimetric assay
T1 sequence (whole entry): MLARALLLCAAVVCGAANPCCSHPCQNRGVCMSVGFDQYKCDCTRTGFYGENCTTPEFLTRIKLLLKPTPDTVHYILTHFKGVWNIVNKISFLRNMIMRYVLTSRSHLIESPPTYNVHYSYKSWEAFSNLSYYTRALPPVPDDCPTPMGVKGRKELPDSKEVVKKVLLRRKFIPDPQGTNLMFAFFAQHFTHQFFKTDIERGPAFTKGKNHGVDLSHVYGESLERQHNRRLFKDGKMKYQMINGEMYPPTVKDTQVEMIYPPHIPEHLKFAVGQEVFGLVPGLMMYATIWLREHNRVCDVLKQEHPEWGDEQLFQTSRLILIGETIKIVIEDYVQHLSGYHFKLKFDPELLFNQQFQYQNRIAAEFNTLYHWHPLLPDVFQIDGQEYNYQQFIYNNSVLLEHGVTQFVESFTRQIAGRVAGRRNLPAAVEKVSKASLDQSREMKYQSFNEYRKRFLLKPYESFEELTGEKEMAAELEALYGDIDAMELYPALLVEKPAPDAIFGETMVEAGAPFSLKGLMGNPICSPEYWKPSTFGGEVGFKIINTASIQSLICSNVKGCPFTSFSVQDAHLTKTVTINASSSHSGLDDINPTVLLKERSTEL
In short: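 Ovine COX-2 was tested with a colorimetric screening kit. Enzyme, heme and assay buffer were preincubated 5 min at 25 °C with test sample added from a 1 mM solution. Colorimetric substrate and arachidonic acid were then added, followed by a further 5 min at 25 °C. Absorbance was read at 590 nm, and % activity = inhibitor-well/no-inhibitor-well absorbance × 100. Values are means of n = 2.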

[4] = target: T2, Beta-glucuronidase (Homo sapiens) (UniProt P08236); experiment: Inhibition of beta-glucuronidase at 10 uM
T2 sequence (whole entry): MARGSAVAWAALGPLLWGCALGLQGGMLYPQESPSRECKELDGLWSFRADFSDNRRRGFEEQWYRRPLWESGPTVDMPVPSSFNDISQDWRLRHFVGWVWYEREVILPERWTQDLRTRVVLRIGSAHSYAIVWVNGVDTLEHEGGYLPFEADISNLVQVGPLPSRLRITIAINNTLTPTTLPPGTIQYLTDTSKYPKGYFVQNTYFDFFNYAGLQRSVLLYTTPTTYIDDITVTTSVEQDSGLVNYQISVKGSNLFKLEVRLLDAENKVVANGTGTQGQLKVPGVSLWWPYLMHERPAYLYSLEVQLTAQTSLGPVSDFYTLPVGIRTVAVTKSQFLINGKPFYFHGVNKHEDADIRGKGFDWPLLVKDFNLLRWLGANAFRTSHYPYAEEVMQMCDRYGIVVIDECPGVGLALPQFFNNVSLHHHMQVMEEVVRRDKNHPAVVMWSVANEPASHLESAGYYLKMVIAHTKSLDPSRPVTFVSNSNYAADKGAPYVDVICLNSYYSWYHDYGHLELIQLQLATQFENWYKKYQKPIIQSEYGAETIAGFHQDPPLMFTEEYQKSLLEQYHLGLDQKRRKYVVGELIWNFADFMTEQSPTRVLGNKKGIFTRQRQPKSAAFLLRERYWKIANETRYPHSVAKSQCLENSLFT
In short: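 Test sample from a 1 mM stock in 0.1 M acetate buffer pH 7.4 was preincubated 5 min at 37 °C with 2.5 mM p-nitrophenyl β-D-glucopyranosiduronic acid. β-Glucuronidase was then added and the mixture incubated 30 min. The reaction was stopped with 0.5 N NaOH and read at 410 nm. Salicylic acid (1 mM) was the reference. Values are means of n = 2.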

[5] = target: T3, Prostaglandin G/H synthase 1 (Ovis aries) (UniProt P05979); conditions: at 1 mM
T3 sequence (whole entry): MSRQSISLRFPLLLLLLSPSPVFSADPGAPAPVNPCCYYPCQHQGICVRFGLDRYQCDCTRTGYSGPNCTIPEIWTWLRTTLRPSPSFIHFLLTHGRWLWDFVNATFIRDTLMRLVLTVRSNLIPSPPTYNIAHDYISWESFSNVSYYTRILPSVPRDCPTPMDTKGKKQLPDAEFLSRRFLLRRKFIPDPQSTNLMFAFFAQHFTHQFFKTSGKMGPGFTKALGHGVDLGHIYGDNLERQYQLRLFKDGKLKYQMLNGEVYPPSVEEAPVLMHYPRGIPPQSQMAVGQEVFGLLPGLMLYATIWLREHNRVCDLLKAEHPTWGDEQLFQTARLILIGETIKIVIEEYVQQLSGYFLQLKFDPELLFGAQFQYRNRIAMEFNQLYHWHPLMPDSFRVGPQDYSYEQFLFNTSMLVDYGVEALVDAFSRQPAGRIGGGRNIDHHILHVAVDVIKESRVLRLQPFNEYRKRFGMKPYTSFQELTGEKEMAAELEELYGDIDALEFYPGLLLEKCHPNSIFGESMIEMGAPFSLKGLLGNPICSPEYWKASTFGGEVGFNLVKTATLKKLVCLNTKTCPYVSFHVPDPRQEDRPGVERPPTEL

COc1cc(OC)c(C(=O)/C=C/c2ccccc2Cl)c(O)c1CN1CCN(C)CC1
Activity [1]: 10.8% | inhibition [2]: 0.1% | inhibition [3]: 68.8% | inhibition [4]: 35.5% | inhibition [5]: 11.9%

COc1cc(O)c(CN2CCCC2)c(O)c1C(=O)/C=C/c1ccccc1F
Activity [1]: 32.9% | inhibition [2]: 1.2% | inhibition [3]: 21.4% | inhibition [4]: inactive

COc1cc(OC)c(C(=O)/C=C/c2cccc(Cl)c2)c(O)c1CN1CCN(C)CC1
Activity [1]: 5.2% | inhibition [2]: 1.3% | inhibition [3]: 77.8% | inhibition [4]: 23.7% | inhibition [5]: 28.7%

COc1cc(OC)c(C(=O)/C=C/c2ccccc2Br)c(O)c1CN1CCN(C)CC1
Activity [1]: 27.8% | inhibition [2]: 1.2% | inhibition [3]: 48.9% | inhibition [4]: 42%

COc1cc(OC)c(C(=O)/C=C/c2ccccc2Br)c(O)c1CN1CCCCC1
Activity [1]: 58.3% | inhibition [2]: 2.1% | inhibition [3]: 69.8% | inhibition [4]: 39.9%

COc1cc(OC)c(C(=O)/C=C/c2cccc(Br)c2)c(O)c1CN1CCN(C)CC1
Activity [1]: 37% | inhibition [2]: 1.4% | inhibition [3]: 33.3% | inhibition [4]: 75.4%

COc1cc(OC)c(C(=O)/C=C/c2ccccc2Br)c(O)c1CN1CCCC1
Activity [1]: 25% | inhibition [2]: 1.5% | inhibition [3]: 20.4% | inhibition [4]: 34.7%

COc1cc(OC)c(C(=O)/C=C/c2ccccc2F)c(O)c1CN1CCN(C)CC1
Activity [1]: 35.3% | inhibition [2]: inactive | inhibition [3]: 44.9% | inhibition [4]: inactive | inhibition [5]: 19.2%

COc1cc(OC)c(C(=O)/C=C/c2cccc(Cl)c2)c(O)c1CN1CCCC1
Activity [1]: 3.1% | inhibition [2]: 0.9% | inhibition [3]: 29.6% | inhibition [4]: 14.8%

O=C(O)c1ccccc1O
inhibition [2]: 89.2% | inhibition [4]: 23.3%

COc1cc(OC)c(C(=O)/C=C/c2cccc(Br)c2)c(O)c1CN1CCCCC1
Activity [1]: 33% | inhibition [2]: 2.8% | inhibition [3]: 87.5% | inhibition [4]: 15.4% | inhibition [5]: 21.7%

COc1cc(OC)c(C(=O)/C=C/c2ccccc2Cl)c(O)c1CN1CCCCC1
Activity [1]: 18.4% | inhibition [2]: 0.7% | inhibition [3]: 91.5% | inhibition [4]: 31.2% | inhibition [5]: 30.4%

COc1cc(OC)c(C(=O)/C=C/c2ccccc2F)c(O)c1CN1CCCCC1
Activity [1]: inactive | inhibition [2]: 1.4% | inhibition [3]: 19.9% | inhibition [4]: 56.6%

COc1cc(OC)c(C(=O)/C=C/c2cccc(Cl)c2)c(O)c1CN1CCCCC1
Activity [1]: 20.9% | inhibition [2]: 0.5% | inhibition [3]: 87.9% | inhibition [4]: 66% | inhibition [5]: 25.2%

COc1cc(OC)c(C(=O)/C=C/c2cccc(Br)c2)c(O)c1CN1CCOCC1
Activity [1]: 10.1% | inhibition [2]: 1.2% | inhibition [3]: 22.4% | inhibition [4]: 29.3%

O=c1c(O)c(-c2ccc(O)c(O)c2)oc2cc(O)cc(O)c12
Activity [1]: 86.3%

COc1cc(OC)c(C(=O)/C=C/c2cccc(Cl)c2)c(O)c1CN1CCOCC1
Activity [1]: 21.9% | inhibition [2]: 1.1% | inhibition [3]: 48.2% | inhibition [4]: 13.9%

COc1cc(OC)c(C(=O)/C=C/c2cccc(F)c2)c(O)c1CN1CCN(C)CC1
Activity [1]: 18.4% | inhibition [2]: inactive | inhibition [3]: 24.6% | inhibition [4]: 26.7%

COc1cc(OC)c(C(=O)/C=C/c2ccccc2F)c(O)c1CN1CCOCC1
Activity [1]: 19.2% | inhibition [2]: 2% | inhibition [3]: 27.1% | inhibition [4]: 21.8%

COc1cc(OC)c(C(=O)/C=C/c2ccccc2Cl)c(O)c1CN1CCOCC1
Activity [1]: 24.8% | inhibition [2]: inactive | inhibition [3]: 25.6% | inhibition [4]: 48.1%

CC(=O)Oc1ccccc1C(=O)O
inhibition [3]: 35.1%

COc1cc(OC)c(C(=O)/C=C/c2cccc(F)c2)c(O)c1CN1CCOCC1
Activity [1]: 24% | inhibition [2]: 19.5% | inhibition [3]: 38.9% | inhibition [4]: 10.8%

COc1cc(OC)c(C(=O)/C=C/c2ccccc2Br)c(O)c1CN1CCOCC1
Activity [1]: 16.7% | inhibition [2]: 1.6% | inhibition [3]: 42.3% | inhibition [4]: 32.8%

COc1cc(OC)c(C(=O)/C=C/c2cccc(Br)c2)c(O)c1CN1CCCC1
Activity [1]: 35.7% | inhibition [2]: 1.3% | inhibition [3]: 19.9% | inhibition [4]: 59.8%

COc1cc(OC)c(C(=O)/C=C/c2cccc(F)c2)c(O)c1CN1CCCCC1
Activity [1]: 14.6% | inhibition [3]: 21.7% | inhibition [4]: 7.06%

COc1cc(OC)c(C(=O)/C=C/c2cccc(F)c2)c(O)c1CN1CCCC1
Activity [1]: 11.7% | inhibition [2]: 1.3% | inhibition [3]: 21.4% | inhibition [4]: 19.4%

COc1cc(OC)c(C(=O)/C=C/c2ccccc2Cl)c(O)c1CN1CCCC1
Activity [1]: 7.89% | inhibition [2]: 0.8% | inhibition [3]: 42.5% | inhibition [4]: 32.4%
